According to ChEMBL document CHEMBL1141606, “7-Azaindole derivatives as potential partial nicotinic agonists” (Bioorg Med Chem Lett, 2008):
Each block holds one compound with its values, some of them ahead of it. Activity calls are given as the source filed them. The calls are words filed in the database; no cut-off is given here.

Columns and labels:
[1] = biological target: T1, Neuronal acetylcholine receptor; alpha4/beta2 (Rattus norvegicus, UniProt P09483+P12390); assay: Displacement of [3H]L-nicotine from alpha-4-beta-2 nAChR in rat cerebral cortex; format: tissue-based
T1 sequence (P09483 whole entry): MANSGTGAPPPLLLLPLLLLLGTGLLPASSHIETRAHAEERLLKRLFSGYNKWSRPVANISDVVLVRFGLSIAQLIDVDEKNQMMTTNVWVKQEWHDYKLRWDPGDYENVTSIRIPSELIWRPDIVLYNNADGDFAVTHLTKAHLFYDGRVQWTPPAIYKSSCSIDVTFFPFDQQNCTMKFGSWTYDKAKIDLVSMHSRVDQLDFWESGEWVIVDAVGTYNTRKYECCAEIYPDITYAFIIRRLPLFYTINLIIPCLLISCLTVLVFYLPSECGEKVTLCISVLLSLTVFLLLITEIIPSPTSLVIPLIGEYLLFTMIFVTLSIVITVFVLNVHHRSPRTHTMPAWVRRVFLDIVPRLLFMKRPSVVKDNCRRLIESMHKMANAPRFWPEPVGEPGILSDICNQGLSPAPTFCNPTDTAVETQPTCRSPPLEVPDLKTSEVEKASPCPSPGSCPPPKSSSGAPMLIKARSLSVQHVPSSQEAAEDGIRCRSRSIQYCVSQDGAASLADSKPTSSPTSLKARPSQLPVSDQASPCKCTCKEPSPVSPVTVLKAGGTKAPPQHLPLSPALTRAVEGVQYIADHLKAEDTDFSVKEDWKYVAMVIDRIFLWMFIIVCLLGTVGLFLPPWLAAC
T1 sequence (P12390 whole entry): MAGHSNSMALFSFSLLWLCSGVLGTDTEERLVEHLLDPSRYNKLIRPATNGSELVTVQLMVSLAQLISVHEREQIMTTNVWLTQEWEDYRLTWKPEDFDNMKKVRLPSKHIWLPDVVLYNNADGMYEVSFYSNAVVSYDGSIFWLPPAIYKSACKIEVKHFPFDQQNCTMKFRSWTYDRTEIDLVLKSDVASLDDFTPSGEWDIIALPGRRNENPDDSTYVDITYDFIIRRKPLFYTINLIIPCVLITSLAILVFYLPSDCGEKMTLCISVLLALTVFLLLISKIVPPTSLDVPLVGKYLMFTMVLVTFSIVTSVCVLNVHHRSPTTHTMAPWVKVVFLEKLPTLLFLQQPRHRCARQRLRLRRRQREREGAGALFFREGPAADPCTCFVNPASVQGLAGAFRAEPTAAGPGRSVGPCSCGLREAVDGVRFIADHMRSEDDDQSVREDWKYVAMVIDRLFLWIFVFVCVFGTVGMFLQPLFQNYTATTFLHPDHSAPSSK

[2] = biological target: T2, Neuronal acetylcholine receptor; alpha4/beta2 (Rattus norvegicus) (UniProt P09483+P12390); assay: (§1) Displacement of [3H]cytisine from alpha-4-beta-2 nAChR in rat brain membrane; format: cell membranes
Outline: (§2)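 Competition binding against [3H]cytisine on rat brain membranes at a contract lab, following a published nicotinic binding protocol. Affinity reported as Ki.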

[3] = biological target: T1, Neuronal acetylcholine receptor; alpha4/beta2; assay: as §1; format: cell membranes; outline: as §2
[4] = Metabolic stability in human liver; format: ADME, tissue-based
Outline: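 In vitro incubation with human liver homogenate; metabolic stability expressed as half-life (t1/2, min).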

[5] = Oral bioavailability in rat; format: ADME, organism-based; details: in vivo
Outline: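 Rat pharmacokinetic study with both intravenous and oral dosing; oral bioavailability (%) derived by comparing the two routes.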

[6] = biological target: T2, Neuronal acetylcholine receptor; alpha4/beta2 (Rattus norvegicus); assay: Antagonist activity at alpha-4-beta-2 nAChR in rat striatal slices assessed as blockade of nicotine-induced [3H]dopamine release at 10 uM; parameters: scale not given: the % may be the effect or the level left; details: Striatum, Slice
[7] = Drug level in po dosed rat plasma; format: ADME, organism-based; parameters: route oral
Outline: (§3)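 Rats dosed orally; drug concentrations at Cmax measured in brain tissue (ng/g) and in plasma (ng/ml).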

[8] = biological target: T2, Neuronal acetylcholine receptor; alpha4/beta2 (Rattus norvegicus); assay: Agonist activity at alpha4beta2 nAChR in rat striatal membranes assessed as effect on [3H]dopamine release; format: functional; details: Striatum, Slice, in the assay text read “striatal slices” for “striatal membranes”
Outline: (§4)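 Rat striatal slices were used for [3H]dopamine release. Test compound was added with the K+ pulse for 5 min, at 10 nM (t = 50 min) and 1 µM (t = 90 min). […] In parallel runs, mecamylamine (0.1 µM) or DHβE (1 µM) sensitivity was read as percent inhibition of evoked release.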

[9] = biological target: T2, Neuronal acetylcholine receptor; alpha4/beta2 (Rattus norvegicus); assay: Agonist activity at alpha-4-beta-2 nAChR in rat striatal membranes assessed as effect on [3H]dopamine release relative to nicotine; format: functional; details: Striatum, Slice, in the assay text read “striatal slices” for “striatal membranes”; outline: as §4
[10] = Ratio of drug level in brain to plasma in po dosed rat; format: ADME, organism-based
Outline: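 Rat iv/po pharmacokinetic study. Drug levels were measured in brain (ng/g) and plasma (ng/ml) after oral administration, and the brain-plasma ratio was derived from them.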

[11] = Drug level in po dosed rat brain; format: ADME, organism-based; parameters: route oral; outline: as §3

Compound: CN[C@@H](C)C/C=C/c1cncc(OC)c1
- Ki [1]: 11 nM

- Activity [2]: inactive
Compound: COc1ccc2cc(C[C@H]3CCCN3)[nH]c2n1

Compound: Clc1ccc2cc(C3CCCNC3)[nH]c2n1 (racemic)
- Activity [2]: inactive

Compound: CN1CCC[C@@H]1Cc1cc2cccnc2[nH]1
- Ki [3]: 2510 nM

Compound: c1cnc2[nH]c(C3CCCNC3)cc2c1 (single isomer, unassigned; (-))
- Ki [3]: 2000 nM

Compound: Brc1ccc2cc(C[C@@H]3CCCN3)[nH]c2n1
- Activity [2]: inactive

- Ki [3]: 10 nM
- half-life [4]: 2.23 h
Compound: Br.c1cnc2[nH]c(C3CCNC3)cc2c1 (configuration not stated)

Compound: CN1CCC[C@H]1Cc1cc2cccnc2[nH]1
- Ki [3]: 691 nM

Compound: Clc1ccc2c(C3CCCNC3)c[nH]c2n1 (configuration not stated)
- Ki [3]: 2950 nM

- bioavailability [5]: 11.3%
- Activity [6]: 70%
- Cmax [7]: 120 ng/mL
- Activity [8]: Active
- Activity [9]: 62%
- half-life [4]: 4.43 h
- Kp [10]: 3.7
- Cmax [11]: 280 ng/g
Compound: c1cnc2[nH]c(C[C@H]3CCCN3)cc2c1

Compound: c1cnc2[nH]cc(C3CCCNC3)c2c1 (configuration not stated)
- Ki [3]: 2950 nM

Compound: Clc1ccc2cc(C3CCCNC3)[nH]c2n1 (single isomer, unassigned; (+))
- Ki [3]: 3460 nM

- Ki [3]: 16 nM
Compound: c1cnc2[nH]c(C3CCNC3)cc2c1 (racemic)

Compound: Brc1ccc2cc(C[C@H]3CCCN3)[nH]c2n1
- Ki [3]: 691 nM

Compound: Clc1ccc2cc(C3CCCNC3)[nH]c2n1 (single isomer, unassigned; (-))
- Activity [2]: inactive

Compound: Clc1ccc2cc(C[C@H]3CCCN3)[nH]c2n1
- Ki [3]: 147 nM

- Ki [3]: 2750 nM
Compound: c1cnc2[nH]c(C[C@@H]3CCCN3)cc2c1

Compound: Fc1ccc2cc(C[C@@H]3CCCN3)[nH]c2n1
- Ki [3]: 2000 nM

Compound: Fc1ccc2cc(C[C@H]3CCCN3)[nH]c2n1
- Ki [3]: 316 nM

- Activity [8]: Active
Compound: c1cnc2[nH]c(C3CCNC3)cc2c1 (configuration not stated)

- Ki [3]: 251 nM
Compound: c1cnc2[nH]c(C3CCNC3)cc2c1 (single isomer, unassigned; (-))

Compound: Clc1ccnc2[nH]c(C3CCCNC3)cc12 (configuration not stated)
- Activity [2]: inactive

Compound: Clc1ccc2cc(C[C@@H]3CCCN3)[nH]c2n1
- Ki [3]: 3720 nM

Compound: c1cnc2[nH]c(C3CCCNC3)cc2c1 (single isomer, unassigned; (+))
- Activity [2]: inactive
